Data: ChEMBL document CHEMBL1133763, “Synthesis and immunosuppressive activity of novel prodigiosin derivatives” (J Med Chem, 2000)
In brackets after ≈: the same amount, converted by molar mass.

What was measured:
[1] = tested on: B16; assay: Selectivity index was evaluated; format: functional, Mus musculus
Outline: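 Ratio of mean IC50 for MTT viability in K562, B16 and resting lymphocytes (averaged over the three) to IC50 for Con A-stimulated splenocyte proliferation.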

[2] = species: Mus musculus; assay: The concentration inhibiting 50% cell proliferation of murine Splenocytes induced by the mitogen Concanavalin A of mice; format: functional
Outline: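 Spleens from C57Bl/6 mice; splenocytes at 4 × 10^5 cells/well in triplicate with Con A 1.7 µg/mL and varying compound concentrations in complete RPMI 1640. 72 h at 37 °C, 5% CO2; [3H]thymidine 0.2 µCi/well during final 18 h; uptake counted by scintillation. IC50 from % inhibition of cpm versus control; mean ± SD of ≥3 experiments.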

[3] = tested on: B16; assay: Cytotoxicity, ability to inhibit viability of murine resting lymphocytes, murine B16 melanoma cells and human K562 erythroleukemia cells by 50% by […]; format: functional, cell-based; details: Mus musculus
Outline: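 Murine resting lymphocytes (4 × 10^5 cells/well), murine B16 melanoma and human K562 cells (1 × 10^5 cells/well each) seeded in triplicate with a range of compound concentrations in complete RPMI 1640 (10% inactivated FCS); DMSO stocks at 2 mg/mL diluted at use. MTT added for last 4 h of 48 h culture; formazan dissolved in HCl–2-propanol, OD 570/690 nm; IC50 from % inhibition versus control.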

[4] = tested on: Mus musculus; assay: Dose able to reduce by 50% the thickness increase compared to controls by DTH Assay on mice after daily dose by ip route for 6 days; format: functional; details: 144 h
Outline: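 Female C57Bl/6 mice, 8-9 weeks, primed iv with 1 × 105 SRBC in saline; footpad challenge 5 days later with 1 × 108 SRBC. Compound in Cremophor ELP/ethanol (6.5:3.5) given ip daily for 6 days from priming day at several doses. Footpad swelling by dial micrometer 24 h post-challenge; ED50 = dose halving swelling increase; 10 animals/group, ≥3 experiments.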

[5] = tested on: Mus musculus; assay: The Toxicity of compound was measured by DTH Assay on mice after giving compound daily by ip route for 6 days at different doses; format: organism-based; details: in vivo, 144 h
Outline: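 Female C57Bl/6 mice, 8-9 weeks old, were primed iv with 1 × 10^5 SRBC and challenged in the footpad with 1 × 10^8 SRBC five days later. Compound in Cremophor ELP/ethanol (6.5:3.5 v:v) was given ip daily for 6 days from priming. Value is the minimal daily dose causing weight loss, hair ruffling or occasionally death, as mean ± SD of ≥3 experiments, 10 mice/group.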

COc1cc(-c2ccc[nH]2)[nH]c1/C=C1/C=C2CCCCC2=N1
Selectivity index [1]: 6 | IC50 [2]: 0.0185 µg/mL (≈ 0.0631 µM) | IC50 [3]: 0.12 µg/mL (≈ 0.409 µM)

CC1=N/C(=C\c2[nH]c(-c3ccc(C)[nH]3)cc2OCc2ccccc2)C=C1
IC50 [2]: 0.0041 µg/mL (≈ 0.0119 µM) | IC50 [3]: 0.077 µg/mL (≈ 0.224 µM)

CCCCCC1=N/C(=C\c2[nH]c(-c3ccc[nH]3)cc2OC)C=C1
Selectivity index [1]: 4 | IC50 [2]: 0.02 µg/mL (≈ 0.0646 µM) | IC50 [3]: 0.079 µg/mL (≈ 0.255 µM)

CCCCCCCCCCCC1=N/C(=C\c2[nH]c(-c3ccc(C(C)=O)[nH]3)cc2OC)C=C1
IC50 [2]: 0.1 µg/mL (≈ 0.23 µM) | IC50 [3]: > 1 µg/mL

CCCCCCCCCCCC1=N/C(=C\c2[nH]c(-c3cccs3)cc2OCc2ccccc2)C=C1
IC50 [2]: > 1 µg/mL | IC50 [3]: > 1 µg/mL

C1=C(OCc2ccccc2)/C(=C/c2ccc[nH]2)N=C1c1ccc[nH]1
Selectivity index [1]: 12 | IC50 [2]: 0.0153 µg/mL (≈ 0.0485 µM) | IC50 [3]: 0.181 µg/mL (≈ 0.574 µM)

CCCCCCCCCCCC1=N/C(=C\c2[nH]c(-c3ccc[nH]3)cc2OCc2ccccc2)C=C1
ED50 [4]: 1.1 mg/kg | Selectivity index [1]: 155 | Toxicity [5]: 5 mg/kg | IC50 [2]: 0.0242 µg/mL (≈ 0.0515 µM) | IC50 [3]: 3.74 µg/mL (≈ 7.96 µM)

CCCCCCCCCCCC1=N/C(=C\c2[nH]c(-c3ccc[nH]3)cc2OCC)C=C1
ED50 [4]: 1.2 mg/kg | Selectivity index [1]: 107 | Toxicity [5]: 2 mg/kg | IC50 [2]: 0.0018 µg/mL (≈ 0.00442 µM) | IC50 [3]: 0.193 µg/mL (≈ 0.474 µM)

CCCCCCCCCCC1=N/C(=C\c2[nH]c(-c3ccc[nH]3)cc2OCc2ccccc2)C=C1
Selectivity index [1]: 75 | IC50 [2]: 0.013 µg/mL (≈ 0.0285 µM) | IC50 [3]: 0.97 µg/mL (≈ 2.13 µM)

CCCCCC1=N/C(=C\c2[nH]c(-c3ccc[nH]3)cc2OCc2ccccc2)C=C1
Selectivity index [1]: 17 | IC50 [2]: 0.0049 µg/mL (≈ 0.0127 µM) | IC50 [3]: 0.083 µg/mL (≈ 0.215 µM)

CCCCCCCCCCCCCCCC1=N/C(=C\c2[nH]c(-c3ccc[nH]3)cc2OC)C=C1
Selectivity index [1]: 76 | IC50 [2]: 0.0163 µg/mL (≈ 0.0362 µM) | IC50 [3]: 1.24 µg/mL (≈ 2.75 µM)

C1=C/C(=C/c2[nH]c(-c3ccc[nH]3)cc2OCc2ccccc2)N=C1CC1CCCCC1
Selectivity index [1]: 72 | IC50 [2]: 0.0021 µg/mL (≈ 0.0051 µM) | IC50 [3]: 0.151 µg/mL (≈ 0.367 µM)

COc1cc(-c2ccc[nH]2)[nH]c1/C=C1/C=CC(CCCCCC(=O)N2CCOCC2)=N1
IC50 [2]: > 1 µg/mL | IC50 [3]: > 1 µg/mL

COc1cc(-c2ccc[nH]2)[nH]c1/C=C1/C=CC(CCCCCCF)=N1
Selectivity index [1]: 23 | IC50 [2]: 0.0074 µg/mL (≈ 0.0217 µM) | IC50 [3]: 0.172 µg/mL (≈ 0.504 µM)

CC1=N/C(=C\c2[nH]c(-c3ccc[nH]3)cc2OCc2ccccc2)C=C1
Selectivity index [1]: 10 | IC50 [2]: 0.0079 µg/mL (≈ 0.024 µM) | IC50 [3]: 0.083 µg/mL (≈ 0.252 µM)

CCCCCCCCCCCC1=N/C(=C\c2[nH]c(-c3cc4cc(Cl)ccc4[nH]3)cc2OC)C=C1
IC50 [2]: > 1 µg/mL | IC50 [3]: > 1 µg/mL

COc1cc(-c2ccc[nH]2)[nH]c1/C=C1/C=CC(CCCCCCO)=N1
Selectivity index [1]: 14 | IC50 [2]: 0.0564 µg/mL (≈ 0.166 µM) | IC50 [3]: 0.787 µg/mL (≈ 2.32 µM)

CCCCCCCCCCCC1=N/C(=C\c2[nH]c(-c3ccc[nH]3)cc2O)C=C1
IC50 [2]: > 1 µg/mL | IC50 [3]: > 1 µg/mL

COC(=O)CCCCCC1=N/C(=C\c2[nH]c(-c3ccc[nH]3)cc2OC)C=C1
IC50 [2]: > 1 µg/mL | IC50 [3]: > 1 µg/mL

CCCCCCCCCCCCCC1=N/C(=C\c2[nH]c(-c3ccc[nH]3)cc2OCc2ccccc2)C=C1
Selectivity index [1]: 11 | IC50 [2]: 0.262 µg/mL (≈ 0.526 µM) | IC50 [3]: 2.78 µg/mL (≈ 5.59 µM)

CCCCCCCC1=N/C(=C\c2[nH]c(-c3ccc[nH]3)cc2OCc2ccccc2)C=C1
Selectivity index [1]: 49 | IC50 [2]: 0.0036 µg/mL (≈ 0.0087 µM) | IC50 [3]: 0.178 µg/mL (≈ 0.43 µM)

C1=C/C(=C/c2[nH]c(-c3ccc[nH]3)cc2OCc2ccccc2)N=C1Cc1ccccc1
Selectivity index [1]: 43 | IC50 [2]: 0.0065 µg/mL (≈ 0.016 µM) | IC50 [3]: 0.279 µg/mL (≈ 0.688 µM)

CCCCCCCCCCCC1=N/C(=C\c2[nH]c(-c3ccc[nH]3)cc2OCCC)C=C1
ED50 [4]: 1 mg/kg | Selectivity index [1]: 58 | Toxicity [5]: 2 mg/kg | IC50 [2]: 0.0056 µg/mL (≈ 0.0133 µM) | IC50 [3]: 0.322 µg/mL (≈ 0.764 µM)

CCCCCCCCCCCC1=N/C(=C\c2[nH]c(-c3ccc[nH]3)cc2OC(C)C)C=C1
Selectivity index [1]: 108 | IC50 [2]: 0.0026 µg/mL (≈ 0.00617 µM) | IC50 [3]: 0.282 µg/mL (≈ 0.669 µM)

CCCCCCCCCCCC1=N/C(=C\c2[nH]c(-c3cc4ccccc4[nH]3)cc2OC)C=C1
IC50 [2]: 0.25 µg/mL (≈ 0.564 µM) | IC50 [3]: > 1 µg/mL

CCCCCCCCCCCC1=N/C(=C\c2[nH]c(-n3cncn3)cc2OC)C=C1
IC50 [2]: > 1 µg/mL | IC50 [3]: > 1 µg/mL

CCCCCCCCCCCC1=N/C(=C\c2[nH]c(-c3cc4cc(OC)ccc4[nH]3)cc2OC)C=C1
IC50 [2]: 0.128 µg/mL (≈ 0.27 µM) | IC50 [3]: > 1 µg/mL

COc1cc(-c2ccc[nH]2)[nH]c1/C=C1/C=CC(CCCCCC(=O)O)=N1
IC50 [2]: > 1 µg/mL | IC50 [3]: > 1 µg/mL

CCCCCCCCCCCC1=N/C(=C\c2ccc(-c3ccc[nH]3)[nH]2)C=C1
Selectivity index [1]: 3 | IC50 [2]: 0.4 µg/mL (≈ 1.1 µM) | IC50 [3]: 1.22 µg/mL (≈ 3.34 µM)

COc1cc(-c2ccc[nH]2)[nH]c1/C=C1/C=CC(CCc2ccccc2)=N1
Selectivity index [1]: 40 | IC50 [2]: 0.0075 µg/mL (≈ 0.0218 µM) | IC50 [3]: 0.299 µg/mL (≈ 0.871 µM)

CCCCCCCC1=N/C(=C\c2[nH]c(-c3ccc[nH]3)cc2OC)C=C1
Selectivity index [1]: 29 | IC50 [2]: 0.0056 µg/mL (≈ 0.0166 µM)

CCCCCCCCCCCC1=N/C(=C\c2[nH]c(-c3ccccc3)cc2OC)C=C1
IC50 [2]: > 1 µg/mL | IC50 [3]: > 1 µg/mL

CCCCCCCCCCCCCC1=N/C(=C\c2[nH]c(-c3ccc[nH]3)cc2OC)C=C1
ED50 [4]: 0.8 mg/kg | Selectivity index [1]: 201 | Toxicity [5]: 1.5 mg/kg | IC50 [2]: 0.0014 µg/mL (≈ 0.00332 µM) | IC50 [3]: 0.282 µg/mL (≈ 0.669 µM)

CCCCCCCCCCCC1=N/C(=C\c2[nH]c(C(=O)NCC)cc2OC)C=C1
IC50 [2]: > 1 µg/mL | IC50 [3]: > 1 µg/mL

COc1cc(-c2ccc[nH]2)[nH]c1/C=C1/C=CC(CCCCCCCCCCC(=O)O)=N1
IC50 [2]: > 1 µg/mL | IC50 [3]: > 1 µg/mL

CCCCCCCCCCCC1=N/C(=C\c2[nH]c(-c3ccc[nH]3)cc2OCCCC)C=C1
ED50 [4]: 1.5 mg/kg | Selectivity index [1]: 133 | Toxicity [5]: 3 mg/kg | IC50 [3]: 1.51 µg/mL (≈ 3.47 µM)

COc1cc(-c2ccc[nH]2)[nH]c1/C=C1/C=CC(CCCCCCCC#N)=N1
Selectivity index [1]: 14 | IC50 [2]: 0.0162 µg/mL (≈ 0.0447 µM) | IC50 [3]: 0.235 µg/mL (≈ 0.648 µM)

CCCCCCCCCCC1=N/C(=C\c2[nH]c(-c3ccc[nH]3)cc2OC)C=C1
Selectivity index [1]: 87 | IC50 [2]: 0.0018 µg/mL (≈ 0.00474 µM) | IC50 [3]: 0.156 µg/mL (≈ 0.411 µM)

CCCCCCCCCCCC1=N/C(=C\c2[nH]c(-c3ccc[nH]3)cc2OC)C=C1 [UNDECYLPRODIGININE]
ED50 [4]: 0.6 mg/kg | Toxicity [5]: 1 mg/kg | IC50 [2]: 0.002 µg/mL (≈ 0.00508 µM) | IC50 [3]: 0.106 µg/mL (≈ 0.269 µM)
